Data taken from PMC2820722 (Journal of the American Chemical Society, 2010).
Peptide text beside a SMILES is read from it. * marks the point of attachment. Cbz = O=C(OCc1ccccc1)*

Columns and labels:
[1] = system: proteasome with defective Ch-L subunit in yeast cell lysate; experiment: Yeast cell lysate assay, defective Ch-L subunit; type: biochemical; conditions: peptide 9.25 μM; ~1 mg protein/mL lysate; λex 600 nm, λem 700 nm; Fig. 1A brown
How it was run: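 Yeast cells (catalytic Thr→Ala) were harvested in log phase into 50 mM Tris-HCl pH 7.4, 1 mM EDTA, 5 mM MgCl2, drop-frozen in liquid nitrogen, cryolysed by grinding mill, and cleared (14000 rpm, 20 min, 4 °C). Protein was set equal by Bradford. The sensor was added as half the assay volume from a 2× solution, and fluorescence change was followed on a plate reader.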

[2] = system: 20S proteasome Ca-L active site; type: biochemical, Saccharomyces cerevisiae; conditions: 30 μM peptide 5; 100 μM Z-LLE-βna; purified 20S proteasome, Buffer A, 30 °C; λex 342 nm, λem 425 nm; Fig. 2B
[3] = system: 20S proteasome T-L active site; type: biochemical, Saccharomyces cerevisiae; conditions: 30 μM peptide 5; 100 μM Boc-LRR-amc; purified 20S proteasome, Buffer A, 30 °C; λex 380 nm, λem 460 nm; Fig. 2B
[4] = system: proteasome Ch-L catalytic subunit in yeast cell lysate (defective T-L/Ca-L); experiment: Yeast cell lysate assay, double mutant strain; type: biochemical; conditions: MG132 5 μM, peptide 5 9.25 μM, Fig. 1A green
[5] = Light-driven conversion of caged probe to active probe; type: physicochemical; conditions: 349 nm pulsed UV laser; caged fluorescein derivative as reference (Fig. S-6)
How it was run: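 Uncaging by 349 nm diode-pumped Q-switched UV laser (5 ns pulses, 1 kHz, […] pulse energy) of the sample in a quartz cuvette. Dose was set by the number of pulses delivered and compared against an […] (CMNB)-fluorescein reference standard.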

Question: For “Ac-His-Trp-Ser-Leu-Lys(Fl)-amide [Peptide 5]”, which “Fluorescence change of the sensor in lysate with defective Ch-L subunit” value [1] is on record?
Answer: barely perceptible fluorescence change

Question: And the “Effect of Ch-L substrate on rate of Ca-L substrate processing” value [2]?
Answer: reduces the rate

Question: What about the “Effect of Ch-L substrate on rate of T-L substrate processing” value [3] of the same molecule?
Answer: reduces the rate

Question: For `CC(C)C[C@@H](C=O)NC(=O)[C@H](CC(C)C)NC(=O)[C@H](CC(C)C)NC(=O)OCc1ccccc1` [MG132] (Cbz-Leu-Leu-Leu-aldehyde), which “Effect of inhibitor on hydrolytic activity towards peptide 5 in lysate” value [4] is on record?
Answer: completely abolishes hydrolytic activity

Question: For “Ac-His-Trp-Ser-Leu-N(DMNB)-Lys(Fl)-amide [Peptide 10]”, which “Quantum yield for the photolytic conversion of 10 to 5” value [5] is on record?
Answer: 0.08
